Where a SMILES comes first, the peptide text is derived from it.
What was measured:
[1] = molecular target: Kappa-type opioid receptor (Homo sapiens, UniProt P41145); experiment: Displacement of [3H]U69593 from human kappa opioid receptor expressed in CHO-K1 cells incubated for 1 hr by 1450 microbeta scintillation counter analysis; assay type: cell-based
How it was run: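 Membranes from transiently KOR-transfected CHO-K1 cells (~2 µg/well) used in SPA with 3H-U69,593 (1 nM). Competitor ranged 1 pM–10 µM in 50 mM Tris-HCl pH 7.4, 5 mM MgCl2, 0.1% BSA. Incubated 1 h at room temperature with shaking. Nonspecific binding defined with 10 µM dynorphin A. Sigmoidal dose-response fit; at least three independent experiments in triplicate.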

[2] = Metabolic stability in Wistar rat plasma assessed as half life by HPLC analysis; assay type: ADME, cell-free
How it was run: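 Peptide at 1 mg/mL in sterile PBS pH 7.4 was mixed 1:1 with thawed, centrifuged Wistar rat plasma supernatant and incubated at 37°C in triplicate. Samples at 0, 1, 2, 3, 4, 6 and 24 h were quenched with acetonitrile and then 2% TFA/water, and analysed by HPLC with inline electrospray MS.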

Sequence of Kappa-type opioid receptor (P41145 whole entry): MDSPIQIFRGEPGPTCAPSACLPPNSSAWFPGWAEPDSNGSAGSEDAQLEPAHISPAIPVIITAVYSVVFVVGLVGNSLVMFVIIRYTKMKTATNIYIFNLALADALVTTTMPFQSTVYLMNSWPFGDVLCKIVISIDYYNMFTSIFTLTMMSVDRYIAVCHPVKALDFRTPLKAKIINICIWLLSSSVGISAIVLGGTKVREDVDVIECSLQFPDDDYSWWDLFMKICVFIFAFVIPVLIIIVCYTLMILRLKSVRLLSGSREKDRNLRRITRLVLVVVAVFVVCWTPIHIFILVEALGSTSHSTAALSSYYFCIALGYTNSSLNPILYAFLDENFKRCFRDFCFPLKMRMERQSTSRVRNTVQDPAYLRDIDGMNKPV

SMILES: N=C(N)NCCC[C@@H](NC(=O)[C@@H](CCCNC(=N)N)NC(=O)[C@@H]1CCCN1C(=O)c1ccccc1)C(=O)N[C@@H](CCC(N)=O)C(=O)N[C@H](CN[C@H]1CSSC[C@@H](C(N)=O)NC1=O)CC1CCCCC1
- Ki [1]: 0.135 µM
- half-life [2]: 16 h

SMILES: CC[C@H](C)[C@H](NC(=O)[C@H](CCC(N)=O)NC(=O)[C@H](CCCNC(=N)N)NC(=O)[C@@H](N)CCCNC(=N)N)C(N)=O (H-RRQI-NH2)
- Ki [1]: 23 µM

From ChEMBL document CHEMBL5252514, “Conopeptide-Derived κ-Opioid Agonists (Conorphins): Potent, Selective, and Metabolic Stable Dynorphin A Mimetics with Antinociceptive Properties” (J Med Chem, 2016)
